Results on 37 variants are retold here after the RNAGym collection of RNA variant scans (doi:10.1126/science.aae0568).

Variants at the floor of the assay were thinned out.

First the molecules themselves.
B1: tRNA (parent)
chain: GUUCCGUUGGCGUAAUGGUAACGCGUCUCCCUCCUAAGGAGAAGACUGCGGGUUCGAGUCCCGUACGGAACG

This series covers variants of B1. Briefly: yeast fitness relative to wild type (ratio to wild type); higher = fitter; tRNA-Arg(CCU), competitive growth, 37 C, YPD. The procedure, abridged: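 A pool of Saccharomyces cerevisiae strains, each with a tRNA-Arg(CCU) gene variant at the native genomic locus, was competed in YPD at 37°C for 24 hours across six parallel replicates. The variants had been chemically synthesised at a 3% per-site mutation rate over 69 sites, and gene amplicons before and after competition were read by 100-nucleotide paired-end sequencing. Darwinian fitness relative to wild type rested on changes in genotype frequencies. Genotypes required ≥ 100 starting reads, and estimates < 0.5 were set to 0.5.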
Turning to GUUCCGUUGGUGUAAUGGUAACGCGUCUCCCUCCUAAGGAGAAGACUGCGGGUUCGAGUCCCGUACAGAACG [C11U G67A], the yeast fitness turned out to be 0.816.
Regarding GUUCCGUUGGUGUAAUGGUAACGCGUCUCCCUCCUAAGGAGAAGACUGCGGGUUCGAGUCCCGUACUGAACG [C11U G67U], the yeast fitness amounted to 0.846.
The figure for GUUCCGUUGGUGUAAUGGUAACGCGUCUCCCUCCUAAGGAGAAGACUGCCGGUUCGAGUCUCGUACGGAACG [C11U G50C C61U] is 0.581; for GUUCCGUUGGUGUAAUGGUAACGCAUCUCCCUCCUAAGGAGAAGACUGCGGGUUCGAGUCCGGUACGGAACG [C11U G25A C62G] it is 0.569; for GUUCCGUUGGUGUAAUGGUAACGCGUCUCCCUCCUAAGGAGAAAACUGCGGGUUCGAGUCCUGUACGGAACG [C11U G44A C62U] it is 0.762.
The figure for GUUCCGUUGGUGUAAUGGCAACGCGUCUCCCUCCUAAGGAGAAGACUGCGGGUUCGAGCCACGUACGGAACG [C11U U19C U59C C61A] is ≤ 0.5; for GUUCCGUUGGUGUAAUGGUAACGCGUCUCCCUCCUAAGGAAAAGACUGCGGGUUCGAAUCCCGUACGGAACG [C11U G41A G58A] it is 0.768.
The figure for GUUCCGUUGGUGUAAAGGUAACGCGUCUCCCUCCUAAGGAGAAGACUGCGGGUUCGAGUCCCGUACGGAACG [C11U U16A] is 0.819; for GUUCCGUUGGUGCAAUGGUAACGAGUCUCCCUCCUAAGGAGAAGACAGCGGGUUCGAGUCCCGUACGGAACG [C11U U13C C24A U47A] it is ≤ 0.5; for GUUCCGUUGGUGUAACGGUAACGCGUCUCCCUACUAAGGAGAAGACUGCGGGCUCGAGUCCCGUAGUGAACG [C11U U16C C33A U53C C66G G67U] it is ≤ 0.5.
For GUUCCGUUGGUGCAAUGGUAACGCGUCCCCCUCCUAAGGAGUAGACUGCGGGUUAAAGUCCCGUACGGAACG [C11U U13C U28C A42U C55A G56A], the yeast fitness is ≤ 0.5.
Turning to GUUCCGUUGGUGUAAUGGUAACGCCUCUCCCUCCUAAGGUGAAGACUGGGGGUUCGAGUCCCCUACGGAACG [C11U G25C A40U C49G G63C], the yeast fitness was ≤ 0.5.
The figure for GUUCCGUUGGUGUAAUGGUAACGCGUCUCCCUCCUAAGGAGAAGACUGCAGGUUCGAGUCCCGUACGGCACG [C11U G50A A69C] is 0.522; for GUUCCGUUGGUGCAAUGGUAACGCGUCUUCCUCCUACGGAGAAGACUGCGGGUACGAGUCCUGUACGAAACG [C11U U13C C29U A37C U54A C62U G68A] it is ≤ 0.5; for GUUCCGUUGGUGUAAUGGCUACGCGUCUCCCUCCUAAGGAGCAGACUGCGGGUUCGAGUCCCGUCCGGUACG [C11U U19C A20U A42C A65C A69U] it is ≤ 0.5.
The figure for GUUCCGUUGGUGCAAUGGUAACGCGUCUUCCUCCUACGGAGAAGAAUGCGGGUUCGAGUCCCGUACGGAACG [C11U U13C C29U A37C C46A] is ≤ 0.5.
The figure for GUUCCGUUGGUGGAAUGGAAAGGCAUCUCCCUCCUAAGGAGAAGACUGCGGGUUCGAGUCCCGUACGGUACG [C11U U13G U19A C22G G25A A69U] is ≤ 0.5; for GUUCCGUUGGUGUAAUGGUAACGCGUCUCCCUCCUAAGGAGAAGACUACGCGUUCGAGUACCGCACGGAACG [C11U G48A G51C C60A U64C] it is 0.887; for GUUCCGUUGGUGUAAUGGUAACGCGUCUCCCUCCUAAGGAGAAGACUGCGCGUUCGAGUCCCGUACGGAACG [C11U G51C] it is 0.718.
As for GUUCCGUUGGUGUAAUGGUAACGCGUCUCCCUCCUAAGAUGAAGACUGCGGGUUCGAGUCCCGUACGGAACG [C11U G39A A40U], the yeast fitness is 0.673.
The figure for GUUCCGUUGGUGUAAUGGUAACGCGUCUCCCUCCUAAGGAGAAGACUGCGGGUUCGACUCCCGUACGGAACG [C11U G58C] is 0.925; for GUUCCGUUGGUGUAAUGGUAACGCGUCUCCCUCCUAAGGAGAACACUGCGGGUUCGAGUCCCGUACGGAACG [C11U G44C] it is 0.974; for GUUCCGUUGGUGUAAUGGUAACGCGUCUCCCUCCUAAGGAGAAAACUGCGGGUUCGAGUCCCGUACGGAACG [C11U G44A] it is 1.03.
The figure for GUUCCGUUGGUGUAACGGUAACGCAUCUCCCUCCUAAGGAGAAGACUGCGGGUUCGAGUCCCGUACGGAACG [C11U U16C G25A] is 0.9; for GUUCCGUUGGUGUAAUGGUAACGCGUCUCCCUCCUAAAGUGAAGACUGCGGCUUCGAGUCCCGUACGGAACG [C11U G38A A40U G52C] it is 0.568; for GUUCCGUUGGUGUAAUGGUAACGCGUCUCCCUCCUAAGGAGAAGACUACGCGUUCGAGUCACGUCCGGAACG [C11U G48A G51C C61A A65C] it is ≤ 0.5.
The figure for GUUCCGUUGGUGUAAUGGUAACGCGUCUCCCUCCUAAGCAGAAGACUGCGGGUUCGAGUCCUCUACGGAACG [C11U G39C C62U G63C] is ≤ 0.5; for GUUCCGUUGGUGUAAUGGUAACGCCUCUCCCUCCUUAGGAGAAGACUGCGGGUUCGAGUCCCGUACGGAACG [C11U G25C A36U] it is 0.547; for GUUCCGUUGGUGUAAUGGUAACGCGUCUCCCUCCUAAGGAGAAGACUGCGCGUUCGAGGCCCGUACGGAACG [C11U G51C U59G] it is 0.534.
Take GUUCCGUUGGUGUAAUGGUAACGCCUCUCCUUCCUAAGGAGAAGACUGCGGGUUCGAGUCCCGUACGGAACG [C11U G25C C31U]: the yeast fitness amounted to 0.679.
With GUUCCGUUGGUGUAAUGGUAACGCGUCUCCCUCCUAAGGAGAAGACUGCGGGUUCGAGUCCCGUACGAAACG [C11U G68A], the yeast fitness was determined as 0.878.
GUUCCGUUGGUGCAGUGGUAACGCGUCUCCCUCCUAAGGAGAAGAAUGCGGGUUCGAGUCCCGUACGGAACG [C11U U13C A15G C46A]: the yeast fitness turned out to be 0.631.
The figure for GUUCCGUUGGUGUAAUGGUAACGCGUCUCCCUCCUAAGCAGAAGACUGCGGGUUCGAGUCCCGUACGGAACG [C11U G39C] is 0.68; for GUUCCGUUGGUGUAACGGUAACGCGUCCCCCUCCUAAGGAGACGACUGCGGGUUCGAGUCCCGUACGGAACG [C11U U16C U28C A43C] it is ≤ 0.5.
The figure for GUUCCGUUGGUGUAAAGGUAACGCGUCUCCCUCCUAAGGAGAAGACUGCGGGUUCGAGUCCCGAACGGAACG [C11U U16A U64A] is 0.514.
Regarding GUUCCGUUGGUGUAAUGGAAACGCGUCUCCCACCUAUGGAGAAGACUGCGGGUUCGAGUCCCGUACGGAACG [C11U U19A U32A A37U], the yeast fitness is ≤ 0.5.
The figure for GUUCCGUUGGUGUAAUGGUAACGCGUCUCCCUCCUAAGGAGAAGACUGCGGGUUCAAGUCCCGUACGGAACG [C11U G56A] is 0.901.
